Measurements taken from ChEMBL document CHEMBL1132360, “N-Substituted (2,3-dihydro-1,4-benzodioxin-2-yl)methylamine derivatives as D(2) antagonists/5-HT(1A) partial agonists with potential as atypical antipsychotic agents” (J Med Chem, 1999).

Columns and labels:
[1] = target: T1, 5-hydroxytryptamine receptor 1A (Rattus norvegicus, UniProt P19327); assay: Binding affinity towards 5-hydroxytryptamine 1A receptor from rat brain using [3H]-8-OH-DPAT as radioligand
T1 sequence (P19327 whole entry): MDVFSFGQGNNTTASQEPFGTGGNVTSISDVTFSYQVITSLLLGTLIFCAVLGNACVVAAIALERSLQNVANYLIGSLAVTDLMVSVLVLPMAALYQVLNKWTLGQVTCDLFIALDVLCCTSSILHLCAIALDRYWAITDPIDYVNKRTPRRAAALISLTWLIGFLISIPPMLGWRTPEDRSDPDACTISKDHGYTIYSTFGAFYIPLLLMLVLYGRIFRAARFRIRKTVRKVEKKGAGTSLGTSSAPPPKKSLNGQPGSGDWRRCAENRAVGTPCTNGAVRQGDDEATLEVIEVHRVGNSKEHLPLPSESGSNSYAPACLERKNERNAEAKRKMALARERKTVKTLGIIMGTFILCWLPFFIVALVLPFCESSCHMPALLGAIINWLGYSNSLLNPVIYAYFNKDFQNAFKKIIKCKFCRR

[2] = target: T2, 5-hydroxytryptamine receptor 1A (Homo sapiens, UniProt P08908); assay: The compound was tested for binding affinity against 5-hydroxytryptamine 1A receptor receptor
T2 sequence (P08908 whole entry): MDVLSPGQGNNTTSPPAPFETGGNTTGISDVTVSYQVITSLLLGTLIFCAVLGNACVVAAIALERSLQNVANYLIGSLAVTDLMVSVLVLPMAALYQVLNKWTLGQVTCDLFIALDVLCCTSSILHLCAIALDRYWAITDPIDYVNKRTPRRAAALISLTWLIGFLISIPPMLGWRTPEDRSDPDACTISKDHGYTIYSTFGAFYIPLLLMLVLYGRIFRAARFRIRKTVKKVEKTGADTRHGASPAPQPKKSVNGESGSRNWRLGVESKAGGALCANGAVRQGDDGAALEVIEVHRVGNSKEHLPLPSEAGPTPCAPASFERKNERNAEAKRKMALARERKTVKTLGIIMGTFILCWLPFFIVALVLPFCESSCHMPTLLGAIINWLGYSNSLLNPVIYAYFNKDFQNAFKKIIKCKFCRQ

[3] = target: Serotonin 4 (5-HT4) receptor (Sus scrofa, UniProt Q6Q253); assay: The compound was tested for binding affinity against 5-hydroxytryptamine 4 receptor
[4] = target: T3, Adrenergic receptor alpha-1 (Homo sapiens, UniProt P35348+P25100+P35368); assay: The compound was tested for binding affinity against human Alpha-1 adrenergic receptor; format: protein assay
T3 sequence (P35348 whole entry): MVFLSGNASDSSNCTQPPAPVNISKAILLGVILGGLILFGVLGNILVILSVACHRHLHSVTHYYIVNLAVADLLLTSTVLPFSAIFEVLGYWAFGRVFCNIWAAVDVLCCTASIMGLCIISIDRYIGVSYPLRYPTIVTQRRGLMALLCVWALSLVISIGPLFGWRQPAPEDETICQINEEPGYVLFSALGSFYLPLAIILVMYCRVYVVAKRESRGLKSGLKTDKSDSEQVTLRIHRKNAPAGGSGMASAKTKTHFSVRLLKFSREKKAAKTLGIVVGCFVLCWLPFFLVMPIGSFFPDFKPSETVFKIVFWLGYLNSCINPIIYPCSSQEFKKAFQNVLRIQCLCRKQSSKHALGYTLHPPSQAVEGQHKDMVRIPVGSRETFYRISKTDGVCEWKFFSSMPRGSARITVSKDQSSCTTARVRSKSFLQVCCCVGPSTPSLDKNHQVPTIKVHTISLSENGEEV
T3 sequence (P25100 whole entry): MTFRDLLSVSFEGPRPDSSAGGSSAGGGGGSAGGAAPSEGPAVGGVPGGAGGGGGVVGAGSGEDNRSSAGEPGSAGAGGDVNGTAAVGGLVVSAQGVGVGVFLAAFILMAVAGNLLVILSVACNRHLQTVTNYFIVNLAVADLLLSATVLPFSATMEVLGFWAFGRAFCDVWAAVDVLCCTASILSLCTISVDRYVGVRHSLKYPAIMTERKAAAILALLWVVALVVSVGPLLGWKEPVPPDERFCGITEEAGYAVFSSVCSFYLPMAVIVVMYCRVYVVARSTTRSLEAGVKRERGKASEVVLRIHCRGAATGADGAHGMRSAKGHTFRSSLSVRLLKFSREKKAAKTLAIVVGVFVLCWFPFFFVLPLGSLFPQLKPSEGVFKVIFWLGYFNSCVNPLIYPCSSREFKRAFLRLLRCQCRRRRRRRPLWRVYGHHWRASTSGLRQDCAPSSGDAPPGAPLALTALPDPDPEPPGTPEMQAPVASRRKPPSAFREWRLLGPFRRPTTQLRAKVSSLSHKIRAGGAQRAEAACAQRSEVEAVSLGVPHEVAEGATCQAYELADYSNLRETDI
T3 sequence (P35368 whole entry): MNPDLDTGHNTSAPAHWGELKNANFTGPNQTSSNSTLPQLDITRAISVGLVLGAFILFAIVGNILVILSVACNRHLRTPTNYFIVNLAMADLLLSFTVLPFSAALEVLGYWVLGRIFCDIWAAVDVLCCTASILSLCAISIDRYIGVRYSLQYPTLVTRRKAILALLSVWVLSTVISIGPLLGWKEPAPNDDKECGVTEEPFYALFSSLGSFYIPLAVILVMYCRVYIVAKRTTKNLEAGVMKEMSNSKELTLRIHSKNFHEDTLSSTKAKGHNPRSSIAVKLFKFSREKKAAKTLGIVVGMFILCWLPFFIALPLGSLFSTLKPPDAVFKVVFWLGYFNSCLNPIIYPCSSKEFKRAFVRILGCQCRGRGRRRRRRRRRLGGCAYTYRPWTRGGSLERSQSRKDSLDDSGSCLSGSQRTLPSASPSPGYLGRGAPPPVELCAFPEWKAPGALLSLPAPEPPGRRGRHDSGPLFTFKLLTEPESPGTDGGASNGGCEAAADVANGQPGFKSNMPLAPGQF
Outline: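 Postmortem human cortex membranes, stored at −80 °C, assayed in 50 mM Tris-HCl pH 7.6. Incubated with 0.1 nM [3H]prazosin for 30 min at 30 °C, test agent at 10^-6 M or 10 concentrations; 5 μM phentolamine for nonspecific binding. IC50 by curve fitting, converted to Ki (Cheng–Prusoff).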

D(1A) dopamine receptor = D(1A) dopamine receptor (Homo sapiens, UniProt P21728); assay: The compound was tested for binding affinity against human Dopamine receptor D1
D(3) dopamine receptor = D(3) dopamine receptor (Homo sapiens, UniProt P35462); assay: The compound was tested for binding affinity against human Dopamine receptor D3
D(1B) dopamine receptor = D(1B) dopamine receptor (Homo sapiens, UniProt P21918); assay: The compound was tested for binding affinity against human Dopamine receptor D5
[5] = The compound was tested for binding affinity against MCB receptor
Mus musculus = assay: Antagonistic activity against apomorphine induced climbing in the mouse after po administration; format: functional
Outline: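 Male CD1 mice (20–25 g), groups of 10, dosed po with compound or vehicle ([…]) at set times before apomorphine 0.88 mg/kg sc. Each mouse placed in an inverted open-ended wire cage; climbing scored 0–2 at 10 and 20 min after apomorphine.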

Chain of D(1A) dopamine receptor (P21728 whole entry): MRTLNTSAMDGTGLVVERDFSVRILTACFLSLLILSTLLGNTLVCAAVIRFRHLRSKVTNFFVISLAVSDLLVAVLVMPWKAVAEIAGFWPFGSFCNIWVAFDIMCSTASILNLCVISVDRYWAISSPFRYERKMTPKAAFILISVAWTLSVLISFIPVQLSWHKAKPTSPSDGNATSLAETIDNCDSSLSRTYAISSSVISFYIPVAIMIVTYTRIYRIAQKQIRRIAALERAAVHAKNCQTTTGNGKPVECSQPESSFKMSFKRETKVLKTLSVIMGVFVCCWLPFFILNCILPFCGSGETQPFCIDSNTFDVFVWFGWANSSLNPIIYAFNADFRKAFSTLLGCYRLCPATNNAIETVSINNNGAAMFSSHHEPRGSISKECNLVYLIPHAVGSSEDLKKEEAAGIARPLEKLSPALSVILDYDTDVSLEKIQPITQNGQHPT
Chain of Serotonin 4 (5-HT4) receptor (Q6Q253 whole entry): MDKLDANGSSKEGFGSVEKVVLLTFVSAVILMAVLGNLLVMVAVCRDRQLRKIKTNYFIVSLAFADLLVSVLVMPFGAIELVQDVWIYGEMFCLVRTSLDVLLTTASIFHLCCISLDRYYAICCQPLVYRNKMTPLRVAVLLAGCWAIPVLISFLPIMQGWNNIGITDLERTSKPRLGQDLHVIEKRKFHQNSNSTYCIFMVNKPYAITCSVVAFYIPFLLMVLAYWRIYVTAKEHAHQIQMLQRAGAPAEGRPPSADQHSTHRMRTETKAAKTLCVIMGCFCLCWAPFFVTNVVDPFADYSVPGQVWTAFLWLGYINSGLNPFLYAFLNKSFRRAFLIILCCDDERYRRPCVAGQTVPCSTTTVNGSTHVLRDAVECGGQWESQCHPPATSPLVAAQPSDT
Chain of D(1B) dopamine receptor (P21918 whole entry): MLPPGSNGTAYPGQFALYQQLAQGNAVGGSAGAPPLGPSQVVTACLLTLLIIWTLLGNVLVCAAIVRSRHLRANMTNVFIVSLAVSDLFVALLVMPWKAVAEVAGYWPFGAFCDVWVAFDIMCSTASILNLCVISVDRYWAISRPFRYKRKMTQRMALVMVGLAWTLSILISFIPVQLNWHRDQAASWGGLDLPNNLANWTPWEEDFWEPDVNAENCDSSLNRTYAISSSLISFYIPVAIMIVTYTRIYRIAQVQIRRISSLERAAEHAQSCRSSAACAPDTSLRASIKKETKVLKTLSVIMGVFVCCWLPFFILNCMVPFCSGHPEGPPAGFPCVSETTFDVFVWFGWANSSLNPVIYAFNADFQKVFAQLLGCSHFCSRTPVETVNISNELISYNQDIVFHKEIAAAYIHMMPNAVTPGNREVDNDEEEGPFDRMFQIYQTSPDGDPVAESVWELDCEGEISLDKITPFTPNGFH
Chain of D(3) dopamine receptor (P35462 whole entry): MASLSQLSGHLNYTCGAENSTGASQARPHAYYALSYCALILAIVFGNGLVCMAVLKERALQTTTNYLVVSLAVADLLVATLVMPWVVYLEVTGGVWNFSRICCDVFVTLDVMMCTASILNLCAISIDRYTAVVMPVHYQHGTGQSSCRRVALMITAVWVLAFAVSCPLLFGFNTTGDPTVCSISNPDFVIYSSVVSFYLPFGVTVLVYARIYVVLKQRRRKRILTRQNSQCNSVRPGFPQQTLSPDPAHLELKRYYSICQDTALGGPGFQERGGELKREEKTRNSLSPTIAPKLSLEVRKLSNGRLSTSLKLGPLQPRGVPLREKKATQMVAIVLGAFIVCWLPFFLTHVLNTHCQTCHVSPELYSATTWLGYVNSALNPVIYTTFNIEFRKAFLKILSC

COc1ccccc1N1CCC(CNCC2COc3ccc(Cl)cc3O2)CC1 (centres undefined)
Ki [1]: 22 nM
Ki [2]: 3.6 nM
Ki [3]: > 1000 nM
Ki [4]: 181 nM
Ki (D(1A) dopamine receptor): > 1000 nM
Ki (D(3) dopamine receptor): 1.6 nM
Ki (D(1B) dopamine receptor): > 1000 nM
Ki [5]: > 1000 nM
ED50 (Mus musculus): 5 mg/kg
